# Like-named read-outs stand apart in the source and are kept apart here.
# Legend:
# Type in all cases: cell-based
# [1] = system: human promyelocytic leukemia HL-60 cells; test: WST-8 cytotoxicity assay, HL-60 cells; details: read-out: IC50 (μM) HL-60
# In short: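 HL-60 promyelocytic leukemia cells, grown in RPMI 1640 + 10% FBS at 37 °C, 5% CO2, plated at 5000 cells/well with various concentrations for 72 h (DMSO 0.1–0.2% v/v). CCK-8 (WST-8) reagent added for 2 h at 37 °C, absorbance read at 450 nm. Growth is taken as the sample/control absorbance ratio. IC50 is the mean ± SD of triplicate experiments. SN-38 positive control.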
# [2] = system: human lung adenocarcinoma A549 cells; test: WST-8 cytotoxicity assay, A549 cells; details: for IC50: read-out: IC50 (μM) A549; for SI (selectivity index): IC50 against normal MRC-5 cells divided by IC50 against A549 cells
# In short: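 Human lung adenocarcinoma A549 cells, kept in DMEM + 10% FBS at 37 °C, 5% CO2, seeded at 2000 cells/well, preincubated 24 h, then exposed to various concentrations for 72 h (DMSO 0.1–0.2% v/v). WST-8 (CCK-8) reagent 2 h at 37 °C, A450. Growth is sample/control absorbance. IC50 is mean ± SD of triplicates. SN-38 positive control. SI = MRC-5 IC50 / A549 IC50.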
# [3] = system: human normal lung fibroblast MRC-5 cells; test: WST-8 cytotoxicity assay, normal MRC-5 cells; details: read-out: IC50 (μM) MRC-5
# In short: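 Normal lung fibroblast MRC-5 cells in α-MEM without ribonucleosides/deoxyribonucleosides + 10% FBS. Seeded at 2000 cells/well, preincubated 24 h, then treated with various concentrations for 72 h (DMSO 0.1–0.2% v/v). WST-8 (CCK-8) reagent 2 h at 37 °C, A450. Growth is the ratio of sample to control absorbance. IC50 is the mean ± SD of triplicates. SN-38 positive control.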
# [4] = Table 3, WST-8, 72 h, mean ± SD of triplicate experiments
# [5] = Table 4, WST-8, 72 h, mean ± SD of triplicate experiments
SMILES,"IC50 ([1]; Homo sapiens, HL-60, 72 h) [µM]","IC50 ([2]; Homo sapiens, A549, 72 h) [µM]",SI (selectivity index) ([2]; Table 4),"IC50 ([3]; Homo sapiens, MRC5, 72 h) [µM]",SI (selectivity index) ([2]; Table 3),"IC50 [1, 4] [µM]","IC50 [1, 5] [µM]","IC50 [2, 4] [µM]","IC50 [2, 5] [µM]","IC50 [3, 4] [µM]","IC50 [3, 5] [µM]"
"CC(C)=CCn1c2ccc(Cl)c(=O)c-2nc2ccccc21 [3c, 2-Chloro-5-(3-methylbut-2-en-1-yl)phenazin-1(5H)-one]",2.2 ± 0.07,0.66 ± 0.016,1.00,0.66 ± 0.041,,,,,,,
"Cn1c2ccc(Br)c(=O)c-2nc2ccccc21 [1b, 2-Bromo-5-methylphenazin-1(5H)-one]",3.07 ± 0.08,2.59 ± 0.056,,3.36 ± 0.204,1.30,,,,,,
"Cn1c2cccc(=O)c-2nc2ccccc21 [1a, pyocyanin]",5.82 ± 0.133,5.52 ± 0.28,,21.8 ± 2.55,3.95,,,,,,
"CCc1c2c(nc3ccc(O)cc13)-c1cc3c(c(=O)n1C2)COC(=O)[C@]3(O)CC [SN-38, reference compound]",,,,,,< 0.05,0.056 ± 0.002,0.038 ± 0.003,0.052 ± 0.003,< 0.1,0.092 ± 0.001

# — PMC7594318 (ACS Omega, 2020)
